# This is one part of a sample in which hits are shown more often than they occur.
# CHOP inhibitor – inhibitors of CHOP induction in ER stress response; CHO-K1 CHOP-promoter luciferase, tunicamycin-induced, 15-18 h; 220,000 tested, 3.8% active; inhibition, % at 10 µM;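 active means compounds that reduced the stress-induced luciferase reporter signal by more than about 70% of percent inhibition, limit read from the data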;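 further: 0% = tunicamycin plus vehicle and 100% = wells without tunicamycin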
# UPR CHOP act – activators of apoptotic arm of unfolded protein response (CHOP); 330,000 tested, 0.34% active; CHO-CHOP luciferase reporter, UPR activation, luminescence; percent of tunicamycin response over DMSO baseline; activation, % at 10 µM;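 active means at 10 µM dose, activation of 40% or more, normalized to positive control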;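 further: 100% = tunicamycin at 10 µg/mL and 0% = DMSO alone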
#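 System: CHO-CHOP luciferase reporter cell line | Buffer or medium: F12 medium containing 10% fetal bovine serum | Doses: One dose, 10 µM in 0.5% DMSO | Times: 6 h compound exposure at 37 °C after overnight seeding | Signal: Luciferase luminescence | Read-out: % activation vs tunicamycin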
# TLR4-MyD88 BLA – inhibitors of human TLR4-MyD88 binding; 200,000 tested, 0.18% active; O00206+Q99836; AID 861; HeLa CL3-4 TLR4/MyD88 BLA complementation, FRET ratio; inhibition, % at 8.4 µM; in the data active means inhibition above about 25%;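 further: 0% = vehicle and 100% = reference inhibitor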
# UPR XBP1 act – adaptive UPR (XBP1) activation. CHO-XBP1 luciferase reporter, IRE1-XBP1 UPR activation, luminescence; percent of tunicamycin response, DMSO as zero. activation, % at 20 µM. 330,000 tested, 0.33% active;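 active means versus positive control, 20 µM dose yields 30% or more activation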;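 further: 100% = tunicamycin at 10 µg/mL and 0% = DMSO only wells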
#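 Material: CHO-XBP1 cells stably carrying IRE1-XBP1-driven luciferase reporter | Medium: F12 with 10% serum | Compound dosing: 20 µM single concentration, DMSO 1% | Incubation: Overnight seeding at 37 °C, 6 h compound treatment at 37 °C | Detection: Steady-Glo luminescence read | Read-out basis: % activation of reporter signal versus tunicamycin and DMSO controls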
# TLR9-MyD88 inh – blocks human TLR9 binding to MyD88; Q9NR96+Q99836; CHO BLA complementation TLR9-MyD88, CCF4 FRET ratio; inhibition, % at 4.98 µM; 340,000 tested, 0.21% active; AID 504734;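 active means inhibition above the mean over all tested compounds plus 3 SD, cut at about 21% in these data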;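 further: 0% = DMSO only wells and 100% = clavulanate BLA inhibitor control wells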
# NOD2-RIPK2 inh – blocks binding of human NOD2 to RIPK2. O43353. CHO BLA complementation NOD2-RIPK2, CCF4 ratio. inhibition, % at 4.98 µM. 360,000 tested, 0.38% active. AID 624267; in the data active means inhibition above about 21%;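 further: 0% = vehicle only and 100% = reference blocker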
# Target sequence (O43353 whole entry, looked up): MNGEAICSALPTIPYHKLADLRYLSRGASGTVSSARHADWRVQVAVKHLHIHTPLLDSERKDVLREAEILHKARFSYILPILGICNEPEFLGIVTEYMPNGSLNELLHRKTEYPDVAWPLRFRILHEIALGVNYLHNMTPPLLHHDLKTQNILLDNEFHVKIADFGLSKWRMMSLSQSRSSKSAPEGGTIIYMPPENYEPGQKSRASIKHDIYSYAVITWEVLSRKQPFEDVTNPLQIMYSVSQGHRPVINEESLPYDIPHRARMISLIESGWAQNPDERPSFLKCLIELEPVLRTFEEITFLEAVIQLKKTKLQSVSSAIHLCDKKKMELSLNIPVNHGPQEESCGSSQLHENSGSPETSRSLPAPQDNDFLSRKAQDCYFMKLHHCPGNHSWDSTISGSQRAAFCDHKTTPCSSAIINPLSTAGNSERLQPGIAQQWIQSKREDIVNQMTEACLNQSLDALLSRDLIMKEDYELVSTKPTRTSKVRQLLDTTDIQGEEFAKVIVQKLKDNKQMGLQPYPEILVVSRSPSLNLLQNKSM
# CHOP inh conf – confirmation of CHOP induction inhibitors; 2,100 tested, 45% active; shares compounds with CHOP inhibitor; inhibition, % at 10 µM; AID 504437; CHO-CHOP promoter luciferase reporter, tunicamycin-induced, luminescence;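 active means mean of three repeat readings of reporter signal inhibition above a set limit, cut at about 70% in these data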;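 further: 0% = tunicamycin plus vehicle and 100% = wells lacking tunicamycin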
# * hit, by the source's call; / = no result given.
SMILES,CHOP inhibitor,UPR CHOP act,TLR4-MyD88 BLA,UPR XBP1 act,TLR9-MyD88 inh,NOD2-RIPK2 inh,CHOP inh conf
COC(=O)COc1ccc(S(=O)(=O)NCCC2=CCCCC2)cc1Cl,59,1,1,-2,6,8,/
Cc1[nH]n(-c2ccccc2)c(=O)c1/C=C1/C=c2ccccc2=N1,103*,/,4,/,-8,5,78*
CC(OC(=O)C1=COCCO1)C(=O)NC1CCCC(C)C1C (configuration not stated),/,/,/,/,2,-2,/
N#Cc1c(Cl)c(Cl)c2nnc(-c3ccc(Br)cc3)n2c1Cl,104*,1,-3,0,/,/,-7
Nc1cc(-c2ccc(Cl)cc2)nn1S(=O)(=O)c1ccc(Cl)cc1,108*,1,-7,-1,0,-14,7
Cc1sc(NC(=O)c2ccccc2)c(C(c2ccc(Cl)cc2)N2CCN(CCO)CC2)c1C (configuration not stated),104*,0,4,2,-15,8,2
CCOC(=O)c1ccc2c(c1)nc(SC/C(O)=C(\C#N)c1nc3ccccc3[nH]1)n2CC,99*,1,-6,2,8,-4,46
CC(=O)c1ccc(S(=O)(=O)N2CCC(C(=O)Nc3ncc(C)s3)CC2)cc1,/,-2,/,-2,-2,0,/
C#CCOCCOCCOCCNc1nc(N2CCN(C(=O)CCCCCCCCCCNC(=O)[C@H]([C@@H](C)CC)n3cc(CCCCCN)nn3)CC2)nc(N2CCN(C(=O)CCCCCCCCCCNC(=O)[C@H](CO)n3cc(CCCCCN)nn3)CC2)n1,/,0,/,5,15,13,/
CCCCCCCCCC(=O)NC(CN1CCOCC1)[C@H](O)c1ccccc1 (some centres not stated),-6,/,/,/,/,/,/
Cc1nc(N)sc1-c1csc(Nc2ncccn2)n1,103*,/,20,/,7,-13,-211
CCCCN(C(=O)c1ccc(S(=O)(=O)N(C)C)cc1)c1ccccc1,20,-2,/,-1,4,-7,/
COc1nc(N2CCOCC2)nc(C)c1[N+](=O)[O-],21,2,-1,0,-7,2,/
Cc1nc2oc(C(=O)c3ccc(Br)cc3)c(N)c2c2c1COC(C)(C)C2,101*,1,4,5,-2,-9,-62
COc1cc(/C=C/c2cccc[n+]2C)ccc1OCC(=O)Nc1ccccc1C,/,1,/,0,-2,1,/
O=C(Nc1cccc(Cl)c1Cl)c1cc(S(=O)(=O)NCCc2ccccc2)ccc1F,97*,0,6,-2,4,2,88*
Cc1ccc(-c2nnc(SCC(=O)Nc3ccc(S(=O)(=O)N4CCCCCC4)cc3)o2)cc1,101*,0,-15,0,-8,-5,36
Cc1ccc(C(=O)CN2/C(=C(\O)c3ccccc3)C(=O)c3ccccc3S2(=O)=O)c(C)c1,106*,-1,-6,5,0,0,28
CC(C)c1ccc(OCCCCCN2CCOCC2)cc1,/,3,/,1,-3,0,/
C#CC(=O)N(c1cccc(OC)c1)C(C(=O)NC1CCCC1)c1cccs1 (configuration not stated),108*,-10,18,-11,6,10,119*
O=[N+]([O-])c1ccccc1C=NN1CCCCCC1,/,/,/,/,-2,-1,/
CCOc1ccc(/C=N/N(C)c2ccccc2)cc1OC,100*,2,-1,3,17,-8,3
CCOC(=O)C1=C(C)NC(C)=C(C(=O)OCC)C1/C=C/c1ccccc1,99*,2,4,1,-12,-8,92*
CC(=O)Nc1cccc(-c2ccnc3c2CC(C(=O)NCCN(C)C)O3)c1 (configuration not stated),/,/,/,/,/,-2,/
O=C(CCN1C(=O)/C(=C/C=C/c2ccccc2)SC1=S)Nc1cccnc1,102*,23,5,18,0,3,30
SMILES,CHOP inhibitor,UPR CHOP act,TLR4-MyD88 BLA,UPR XBP1 act,TLR9-MyD88 inh,NOD2-RIPK2 inh,CHOP inh conf
COc1cccc(C(=O)NCCS(=O)(=O)N2CCCC(C)C2)c1 (configuration not stated),/,/,/,/,-1,2,/
Cc1ccccc1C(C(=O)NCc1ccco1)N(CC1CCCO1)C(=O)Cn1nnc2ccccc21 (configuration not stated),-2,-1,2,-4,9,-2,/
COc1ccc(CN2C[C@H]3CON(C)[C@H]3C[C@H]2c2ccc(-c3ccccc3)cc2)cc1,/,/,/,/,/,-12,/
CC(NO)/C(=N\O)c1cccs1 (configuration not stated),106*,1,-2,-3,5,3,40
COc1ccc(-c2cc(C(F)(F)F)c(C#N)c(SCC(=O)Nc3ccccc3C#N)n2)cc1,44,18,7,23,/,/,/
COc1cccc(C(NC(C)=O)c2nc(-c3ccc(F)cc3OC)cs2)c1 (configuration not stated),/,/,/,/,/,-6,/
O=C(NCCc1ccc(Cl)cc1)Nc1cccc(Cl)c1,100*,3,2,1,-3,7,13
CCCCCCn1c(N2CCC(C)CC2)nc2c1c(=O)[nH]c(=O)n2C,100*,-1,-4,9,-17,-13,105*
Cc1c(C(=O)N2CCOCC2)sc(NC(=O)c2ccccc2F)c1C#N,/,-2,/,-2,-2,-11,/
O=C(NNC(=O)c1ccc(Cl)cc1Cl)Nc1ccccc1,54,-2,-6,-3,11,-12,/
COc1ccc(Cn2cc(CN3CC(N4CCN(CCO)CC4)CS3(=O)=O)nn2)cc1 (configuration not stated),/,/,/,/,/,0,/
COc1ccc2c(Cl)c(C(=O)N/N=C/c3ccc4c(c3)OCO4)sc2c1,107*,0,-2,1,-11,-1,45
CCCCC(CC)Cn1c(N)c(C#N)c2nc3ccccc3nc21 (configuration not stated),101*,1,-40,-2,-12,-1,133*
CCOC(=O)C(C(=O)OCC)C(C(=O)OCC)N1CCOCC1 (configuration not stated),102*,-11,-14,-11,6,-2,-94
CC(C)COc1ccc(C(=O)Nc2ccc(NC(=O)c3ccco3)c(Cl)c2)cc1,101*,-2,-11,6,-1,-3,69
Cc1cc(=O)[nH]c(N=N/C(=N/Nc2ccccc2C)c2ccccc2)n1,103*,-1,3,7,1,-8,43
COc1ccc(C(C)(NC(C)=O)c2nc(-c3ccc(F)c(Cl)c3)cs2)cc1 (configuration not stated),/,/,/,/,/,1,/
CCCCCCn1c(-c2ccco2)nc2oc3cc(OC)ccc3c(=O)c2c1=O,96*,0,6,2,-1,-9,107*
N#C/C(=C/c1ccc(N2CCCCC2)o1)c1cccc(F)c1,103*,20,10,6,2,4,20
